# From PubChem BioAssay
# Rin1-Abl PPI inh – inhibitors of human Rin1-Abl protein interaction; P00519+Q13671; actives 0.4% (n = 360,000); TR-FRET Rin1/Abl binding, biochemical; AID 588664; inhibition, % at 7.35 µM; in the data active = inhibition above about 5%, passing the limit was not always enough
# TbMetRS inhib – Trypanosoma brucei MetRS inhibition; purified T. brucei MetRS, ATP depletion, Kinase-Glo luminescence; inhibition, % at 11.9 µM; actives 0.4% (n = 360,000); AID 624268;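 active = inhibition above a per-plate cutoff of the control wells' mean inhibition plus 3 SD, cut at about 5.5% in these data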;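 also: 0% = DMSO wells median and 100% = median of wells with control inhibitor compound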
#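 Material – parasite MetRS enzyme · Medium – HEPES-MgCl2-KCl buffer plus DTT, spermine, BSA, pyrophosphatase · Reagent – ATP, methionine and E. coli bulk tRNA substrates · Times – 15 min enzyme-compound preincubation, 2 h reaction, 10 min detection, 25 °C · Measured by – luminescence of leftover ATP · Evaluation – percent inhibition relative to median high and low control wells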
# ATG4B inhibitor – blocks human ATG4B protease cleavage of LC3 substrate. Q9Y4P1. ATG4B cleavage of LC3-PLA2, NBD-HPC fluorescence, 1 h. inhibition, % at 8.33 µM. actives 0.51% (n = 340,000); in the data active = inhibition above about 40%
# UCH37 DUB inh – blocks the human deubiquitinase UCH37; Q9Y5K5; purified proteasome/UCH37, Ub-AMC cleavage fluorescence; inhibition, % (test concentration not listed); actives 0.33% (n = 330,000); AID 588478;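 active = mean inhibition over replicate wells above about 20%, limit read from the data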;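 also: 0% = compound-free wells with enzyme and 100% = wells lacking proteasome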
#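 Schedule: 30 min plus 25 min, room temperature / Material: human UCH37 within purified proteasomes / Technique: AMC fluorescence intensity at 355/460 nm / Buffer or medium: pH 7.4 Tris-HCl (50 mM) with ovalbumin, ATP-MgCl2, DTT / Controls: wells without proteasome as full block, compound-free enzyme plus substrate as uninhibited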
# Rin1-Abl confirm – confirmation of inhibitors of human Rin1-Abl interaction; TR-FRET Rin1-Abl binding, purified proteins; actives 49% (n = 1,300); shares compounds with Rin1-Abl PPI inh; inhibition, % at 7.35 µM; AID 602124
# GFP quench-1 – counter-screen for Rin1-Abl inhibitors: GFP fluorescence quenchers; inhibitors/quenchers counterscreen; inhibition, % at 6.75 µM; shares compounds with Rin1-Abl PPI inh; actives 8.5% (n = 1,300);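 also: ABL1-eGFP fusion protein alone without its partner RIN1-SBP; 0% = protein with vehicle and 100% = wells lacking protein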
# GFP quench dose – GFP fluorescence interference dose response | IC50, µM | 230 tested, under 10 active | shares compounds with Rin1-Abl PPI inh | GFP fluorescence interference/quenching counterscreen; call rule not given here;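 also: ABL1-eGFP fusion protein alone without its RIN1 binding partner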
# GFP quench-2 – counter-screen for Rin1-Abl interaction inhibitors: GFP fluorescence quenching; 25 tested, under 10 active; GFP fluorescence quenching counterscreen, biochemical; shares compounds with Rin1-Abl PPI inh; IC50, µM; AID 602397; call rule not given here
# Numbers without * were called inactive; . = not tested or not shown. Rows were chosen to be rich in hits. Some 1.4% of all compounds tested hit in one or more screens of this group. Rule as the data show it, unless noted: active = inhibition above about 6.5%; inactive = the rest.
SMILES,Rin1-Abl PPI inh,TbMetRS inhib,ATG4B inhibitor,UCH37 DUB inh,Rin1-Abl confirm,GFP quench-1,others
CCOc1ccc(CN(C)C(=O)CCNC(=O)c2ccco2)cc1,8.6*,0,-8,3,-1,1,
Oc1ccc(/C=N/N=C(c2ccccc2)c2ccccc2)c(O)c1O,21*,0,25,.,41*,16*,
COc1ccc(/C=C2\CCC(C3CCCC3)C2=O)cc1Cn1nc(C)cc1C (stereo not given),0,0,35,5,.,.,
CCOC(=O)CCCCCC(=O)Nc1ccc2c(c1)C(=O)N([C@H](C)CO)C[C@H](C)[C@@H](CN(C)S(C)(=O)=O)OCCCC[C@@H](C)O2,10*,-1,.,.,14*,-1,
O=C(Nc1nnc(S(=O)(=O)N2CCCCCC2)s1)c1ccccc1,-1,0,0,6,.,.,
O=C(C1CC(=O)N(C2CCCCC2)C1)N1CCc2ccccc21 (stereo not given),6,0,-10,0,.,.,
Cc1ccc(O)c(C(=O)c2cnn(C(=O)COc3ccc(Cl)cc3)c2)c1,-3,-1,6,-1,.,.,
O=C(CCN1CCOCC1)Nc1ccccc1,1,0,-15,1,.,.,
CC(C)(C)OC(=O)N1CCC(C(=O)Nc2ccc(C(=O)N3CCOCC3)cc2)CC1,8,0,1,0,.,.,
CCCCSCc1[nH]c(=O)[nH]c1C(=O)CCCCC(=O)OCC,48*,0,-9,5,46*,-1,GFP quench dose=>68
O=C1C(Cl)=C(NCCCO)C(=O)c2ccccc21,-17,-2,1,19,.,.,
O=C(COc1ncnc2c1cnn2-c1ccccc1)Nc1ccc(S(=O)(=O)N2CCCCC2)cc1,8.8*,0,-18,1,6,0,
Brc1ccc(-c2nc(-c3ccccc3)no2)o1,-5,0,12,0,.,.,
Cn1c(CCNC(=O)c2ccco2)nc2cc(NS(=O)(=O)c3ccc(Cl)cc3)ccc21,5.7*,0,-11,6,-3,1,
CCc1ccc(S(=O)(=O)NC2CCCCNC2=O)cc1 (stereo not given),5,0,11,4,.,.,
CC(=O)c1ccc(OC(C)C)c(CN2CCCCC2)c1,8.6*,-2,1,7,-1,0,
O=C(Cc1ccc(NC(=O)C2CCN(C(=O)C3CCCC3)CC2)cc1)Nc1ccc(C(=O)N2CCOCC2)cc1,67*,0,-6,1,70*,-1,GFP quench dose=>68;GFP quench-2=>68
CN=c1scc(-c2ccccc2F)n1/N=C/c1ccc(O)c(O)c1O,6.3*,-1,-14,.,8.8*,6.7*,
O=C(CCS(=O)(=O)c1ccc(Br)cc1)N1CCN(c2ccccc2Cl)CC1,9.0*,-1,14,-2,-1,0,
CCOC(=O)CCCCC(=O)c1[nH]c(=O)[nH]c1Cn1ccnc1,28*,0,6,6,30*,0,GFP quench dose=>68
Cc1cccc(N(Cc2ccccc2)C(=O)c2ccc(S(C)(=O)=O)cc2)c1,8.3*,0,7,2,-2,2,
COC(=O)c1cc(O)cc(OC)c1Oc1cc(C)cc(O)c1C(=O)O,20*,-2,-17,6,21*,4,GFP quench dose=>68
O=C(Nc1ccc(S(=O)(=O)O)cc1)c1ccc2c(c1)S(=O)(=O)c1ccccc1C2=O,0,0,-3,4,.,.,
Cc1[nH]ccc(=O)c1OCc1ccccc1,2,0,-2,0,.,.,
NC(=S)NN=Cc1cc(-c2cccc(N)c2)ccn1,11*,0,.,.,14*,5,
O=C(Cc1ccc(NC(=O)C2CCN(C(=O)C3CC3)CC2)cc1)Nc1ccc(C(=O)N2CCOCC2)cc1,8.9*,0,1,0,9.7*,-2,
